These results are taken from ChEMBL document CHEMBL1275590, “Novel arylimidamides for treatment of visceral leishmaniasis” (Antimicrob Agents Chemother, 2010).

Usually half-life stands for how long it takes for the measured level to halve. High values mean slow decline, low ones rapid decline. As usually defined, the Tmax is the time from dosing to the highest level. What is called AUC is concentration integrated over time. A low value points to low exposure. For orientation: Cmax means the highest concentration seen after dosing.

Data set [1] is described as follows: Half life in Swiss Webster mouse at 70 mg/kg, po by HPLC-MS/MS analysis. The class given is ADME, organism-based. Set-up: dose 70 mg/kg, route oral. Conditions: in vivo. In short, it runs like this: (§1)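 Male Swiss Webster mice, n = 3 per time point. For i.v., the compound was dissolved in sterile water, diluted 1:1 with 2× saline, and given as a tail-vein bolus over ~10–20 s. For p.o., it was given by gavage in sterile water. Dose volume was 5 ml/kg. Terminal plasma was taken from 5 min to 72 h and measured by HPLC-MS/MS (calibration 2.5–10,000 nM). Parameters came from noncompartmental analysis.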

Data set [2] is described as follows: Drug level in Swiss Webster mouse liver at 70 mg/kg, po after 2 hrs by HPLC/UV analysis. Conditions: read-out: Drug uptake.
Data set [3] is described as follows: Induction of mutagenicity in Salmonella serovar Typhimurium TA 98 assessed as number of revertant colonies at 5 ug by Ames assay. It counts as toxicity, Salmonella enterica subsp. enterica serovar Typhimurium. As to conditions: in vivo. In short, it runs like this: (§2)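 Ames plate incorporation with S. Typhimurium TA98 and TA100, with or without Aroclor 1254-induced rat liver S9 (10% vol/vol). Compound was dissolved in sterile water and serially diluted to 1–500 μg/plate. Positive controls were 2-nitrofluorene and sodium azide without S9, and 2-aminoanthracene with S9; sterile water and DMSO served as vehicles. Revertant colonies and background lawn were scored. A mutagen was defined as a mean revertant count at least 2-fold over solvent control. Single experiment.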

The nature of data set [4]: Tmax in Swiss Webster mouse at 70 mg/kg, po by HPLC-MS/MS analysis. It counts as ADME, organism-based. More on the design: dose 70 mg/kg, route oral. Conditions: in vivo. In a few lines:
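Male Swiss Webster mice (n = 3 per time point), single dose by oral gavage (sterile water solution) or tail-vein bolus i.v. (water diluted 1:1 with 2× saline, over ~10–20 s); dose volume 5 ml/kg. Terminal blood sampled from 5 min to 72 h postdose; plasma quantified by HPLC-MS/MS (positive-ion SRM). Noncompartmental analysis gave Cmax, Tmax, AUC0-∞, CL, Vss; bioavailability from p.o. versus i.v. exposure.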

The test system of data set [5] is Mus musculus. Put plainly: Toxicity in BALB/c mouse assessed as occurrence of tremor at 20 mg/kg/day, iv administered for five days measured on day 2. The class given is organism-based. More on the design: route intravenous. As to conditions: in vivo. In short, it runs like this:
(§3)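 Female BALB/c mice (n = 5 per dose), dosed once daily for 5 consecutive days p.o. (20 ml/kg) or i.v. (10 ml/kg) with compound in sterile water, prepared fresh daily under yellow light. Vehicle controls n = 5 per route. Clinical observations, body weights, serum chemistry and hematology on day 6 before necropsy; histopathology of formalin-fixed tissues. Chemistry analysed by one-way ANOVA with Dunnett's posttest.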

A short description of data set [6]: Drug level in Swiss Webster mouse liver at 5 mg/kg, iv after 2 hrs by HPLC/UV analysis. As to conditions: read-out: Drug uptake.
A short description of data set [7]: Induction of mutagenicity in Salmonella serovar Typhimurium TA 100 assessed as number of revertant colonies at 5 ug by Ames assay in presence of Aroclor 1254-induced rat liver S9 metabolic activation system. The class given is toxicity, subcellular, Salmonella enterica subsp. enterica serovar Typhimurium. In a few lines:
as §2

Data set [8] relates to Mus musculus. Briefly: AUC (0 to infinity) in Swiss Webster mouse at 66 mg/kg, po by HPLC-MS/MS analysis. As to conditions: in vivo. More on the design: time infinity, dose 66 mg/kg, route oral. It counts as ADME, organism-based, Plasma. In short, it runs like this: as §1
For data set [9], the system named is Mus musculus. Put plainly: Toxicity in BALB/c mouse at 150 mg/kg/day, po administered for five days measured on day 5. Conditions: in vivo. It counts as organism-based. More on the design: route oral. In a few lines: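 Five-day repeat-dose study in female BALB/c mice (n = 5 per dose level): oral dosing once daily for five consecutive days in sterile water prepared fresh daily under yellow light, 20 ml/kg. Vehicle controls received sterile water only. Clinical observations and body weights were recorded, with blood for hematology and serum chemistry taken on day 6 before necropsy. A veterinary pathologist examined formalin-fixed tissues.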

The test system of data set [10] is Mus musculus. Briefly: Renal toxicity in BALB/c mouse assessed as phosphorus level in serum at 10 mg/kg/day, iv administered for five days ((Rvb= 6.1 mg/dl). Conditions: in vivo. The class given is organism-based. More on the design: route intravenous. In a few lines: as §3
Data set [11] has as its system Mus musculus. Briefly: Toxicity in BALB/c mouse assessed as tremor at 100 mg/kg/day, ip after second dose. It counts as organism-based. More on the design: route intraperitoneal. Conditions: in vivo. In short, it runs like this: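 Acute overt toxicity was checked in uninfected female BALB/c mice before the efficacy work. Compounds were given intraperitoneally once daily for 5 days, and mice were watched for clinical signs such as ruffled fur, hypoactivity, tremors, ataxia and startle, and for survival.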

Data set [12] deals with Mus musculus. Briefly: Toxicity in BALB/c mouse assessed as occurrence of tremor at 10 mg/kg/day, iv administered for five days measured on day 2. It counts as organism-based. Set-up: route intravenous. As to conditions: in vivo. In a few lines: as §3
For data set [13], the system named is Mus musculus. Briefly: Toxicity in BALB/c mouse assessed as occurrence of hemorrhage at 150 mg/kg/day, po. Set-up: route oral. The class given is organism-based. As to conditions: in vivo. In short, it runs like this: as §3
Data set [14] relates to Mus musculus. Put plainly: Hepatotoxicity in BALB/c mouse assessed as AST level in serum at 10 mg/kg/day, iv administered for five days (Rvb= 65 U/L). The class given is toxicity, organism-based. More on the design: route intravenous. As to conditions: in vivo.
Data set [15] in a line: Cmax in Swiss Webster mouse at 16.5 mg/kg, po by HPLC-MS/MS analysis. As to conditions: in vivo. Set-up: dose 16.5 mg/kg, route oral. The class given is ADME, organism-based. In a few lines:
as §1

In data set [1], `CC(C)Oc1cc(NC(=N)c2ccccn2)ccc1-c1ccc(-c2ccc(NC(=N)c3ccccn3)cc2OC(C)C)o1` had a half-life of 48 h. In addition, the results for the concentration at 2 h in [2] and in [6] were 45.8 µM and 18.7 µM, respectively. In addition, the Activity in data set [3] is on record as 29; in data set [5], “Toxic”; in data set [7] it was 154. Moreover, the time to peak (Tmax) in data set [4] stood at 1 h.

In [8], `CCOc1cc(NC(=N)c2ccccn2)ccc1-c1ccc(-c2ccc(NC(=N)c3ccccn3)cc2OCC)o1` returned an AUC of 5.6 µM·h. Moreover, the Activity result was “Toxic” in [9]; 8.1 mg/dL in data set [10]; “Toxic” in data set [11]; “Toxic” in data set [12]; “Toxic” in [13]; 80 U/L in data set [14]. This molecule also showed a Cmax in data set [15] of 0.02 µM.
